In brackets after ≈: the same amount, converted by molar mass. Activity calls are given as the source filed them. The calls are words filed in the database; no cut-off is given here.
Experiments:
Escherichia coli = assay: Antibacterial activity against TolC-deficient Escherichia coli after 16 to 20 hrs by microdilution method; format: functional
Procedure, shortened: (§1)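 Samples were serially diluted from 2 mg/mL stocks and the cells added. Growth was 16−20 h at the optimal temperature (30 or 37 °C). MIC was taken as the lowest concentration with no visible growth.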

Micrococcus luteus = assay: Antibacterial activity against Micrococcus luteus DSM 1790 after 16 to 20 hrs by microdilution method; format: functional; procedure, shortened: as §1
Bacillus subtilis = assay: Antibacterial activity against Bacillus subtilis DSM 10 after 16 to 20 hrs by microdilution method; format: functional; procedure, shortened: as §1
Staphylococcus carnosus = assay: Antibacterial activity against Staphylococcus carnosus DSM 20501 after 16 to 20 hrs by microdilution method; format: functional; procedure, shortened: as §1
Pseudomonas putida [1] = assay: Inhibition of N-acyl-homoserinlactone-related quorum sensing activity in Pseudomonas putida F117 at 5 uM measured up to 5.5 hrs by fluorescence assay
Procedure, shortened: (§2)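 The sensor strain P. putida F117 (pKRC12) was grown overnight in Luria−Bertani medium with gentamycin (20 μg/mL) at 30 °C, shaking at 160 rpm. Test samples were added at different concentrations.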

Staphylococcus aureus = assay: Antibacterial activity against Staphylococcus aureus Newman after 16 to 20 hrs by microdilution method; format: functional; procedure, shortened: as §1
Mucor hiemalis = assay: Antibacterial activity against Mucor hiemalis DSM 2656 after 16 to 20 hrs by microdilution method; format: functional
Procedure, shortened: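 The fungus, in mid-log phase, was diluted to about 5 × 10⁵ to 5 × 10⁶ cfu/mL final in Myc medium (1% phytone peptone, 1% glucose, 50 mM HEPES, pH 7.0). Samples were serially diluted from 2 mg/mL stocks. Growth was 16−20 h at 30 or 37 °C. MIC was taken as the lowest concentration with no visible growth.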

Pseudomonas putida [2] = assay: Induction of N-acyl-homoserinlactone-related quorum sensing activity in Pseudomonas putida F117 measured up to 5.5 hrs by fluorescence assay; procedure, shortened: as §2

MIC (Escherichia coli) [µg/mL] | MIC (Micrococcus luteus) [µg/mL] | MIC (Bacillus subtilis) [µg/mL] | MIC (Staphylococcus carnosus) [µg/mL] | inhibition (Pseudomonas putida [1]) | MIC (Staphylococcus aureus) [µg/mL] | MIC (Mucor hiemalis) [µg/mL] | Activity (Pseudomonas putida [2]) | Compound
16 (≈ 45 µM) | 8 (≈ 22.5 µM) | 128 (≈ 360 µM) | 16 (≈ 45 µM) |  |  |  |  | CCCCCC/C=C\CCCCCC(O)CC(=O)N[C@@H](C)C(=O)OC (stereo partly specified)
8 to 16 (≈ 22.5 to 45 µM) | 32 to 64 (≈ 90 to 180 µM) |  |  | inactive | 32 to 64 (≈ 90 to 180 µM) | 32 to 64 (≈ 90 to 180 µM) | inactive | COC(=O)[C@H](C)NC(=O)CCCCCCC/C=C\CCCCCCO
16 (≈ 45.3 µM) | 16 (≈ 45.3 µM) | 16 (≈ 45.3 µM) | 8 (≈ 22.6 µM) |  |  |  |  | CCCCCC/C=C\CCCCCC(=O)CC(=O)N[C@@H](C)C(=O)OC
 |  |  |  | inactive |  |  | inactive | CCCCCC/C=C\CCCCCCCC(=O)N[C@@H](C)C(=O)OC

From ChEMBL document CHEMBL4130601, “Oxygenated N-Acyl Alanine Methyl Esters (NAMEs) from the Marine Bacterium Roseovarius tolerans EL-164” (2018)
